{"data": "Measurements collected from several papers", "target": "Cytoplasmic tyrosine-protein kinase BMX (BMX, Homo sapiens, UniProt P51813)", "Residues used in one study (P51813 1-675)": "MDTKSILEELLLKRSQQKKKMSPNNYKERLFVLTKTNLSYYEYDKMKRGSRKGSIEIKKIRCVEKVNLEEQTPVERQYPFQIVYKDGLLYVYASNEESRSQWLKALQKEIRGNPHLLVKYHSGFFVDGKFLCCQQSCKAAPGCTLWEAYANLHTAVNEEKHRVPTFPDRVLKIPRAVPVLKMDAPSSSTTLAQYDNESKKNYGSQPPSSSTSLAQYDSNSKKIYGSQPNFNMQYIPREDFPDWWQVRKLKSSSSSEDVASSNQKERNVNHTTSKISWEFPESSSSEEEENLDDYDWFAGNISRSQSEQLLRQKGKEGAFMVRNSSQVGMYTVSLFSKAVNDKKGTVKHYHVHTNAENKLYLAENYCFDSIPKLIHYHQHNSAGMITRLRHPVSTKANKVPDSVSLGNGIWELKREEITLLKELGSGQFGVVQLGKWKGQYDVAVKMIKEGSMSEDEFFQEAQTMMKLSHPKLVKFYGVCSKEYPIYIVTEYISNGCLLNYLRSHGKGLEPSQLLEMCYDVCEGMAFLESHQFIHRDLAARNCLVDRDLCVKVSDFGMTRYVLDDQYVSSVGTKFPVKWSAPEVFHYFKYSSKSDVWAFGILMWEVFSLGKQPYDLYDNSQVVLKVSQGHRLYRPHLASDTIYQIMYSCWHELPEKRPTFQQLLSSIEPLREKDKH", "note": "Protocols differ between the studies behind these lines."}
{"Structure (SMILES)": "Cn1cncc1C1=CN(c2ncnc3[nH]cnc23)CCS1", "effect on": "enzyme activity", "mode": "inhibitor", "technique": "radiometric", "tested at": "50 nM", "measurement": "inhibition", "result": "13.9%"}
{"Structure (SMILES)": "Cn1c2c(c3ccc(Cl)c(Cl)c31)C(C#N)C1(CCNCC1)NC2=O (racemic)", "effect on": "thermal stability", "technique": "DSF", "tested at": "10 µM", "measurement": "ΔTm", "result": "-0.3 °C"}
{"Structure (SMILES)": "CC(=O)N1CCC(c2ccc(C(=O)NC(=N)N)cc2C(F)(F)F)CC1", "effect on": "cell-free assay", "technique": "competition with immobilised ligand", "tested at": "1 µM", "measurement": "remaining binding", "result": "100%"}
{"Structure (SMILES)": "CCN(CC)CCNC(=O)c1c(C)[nH]c(/C=C2\\C(=O)Nc3ccc(F)cc32)c1C", "effect on": "enzyme activity", "mode": "inhibitor", "tested at": "0.3 µM", "measurement": "inhibition", "result": "-1%"}
{"Structure (SMILES)": "Nc1c(C(=O)NCc2ccc(C(=O)NCCCC3CCCCC3)cc2)cnn1-c1ccccc1", "effect on": "cell-free assay", "technique": "competition with immobilised ligand", "tested at": "0.1 µM", "measurement": "remaining binding", "result": "100%"}
{"Structure (SMILES)": "N#CC1c2c([nH]c3c(Cl)c(Cl)ccc23)C(=O)NC12CCCCC2 (racemic)", "effect on": "thermal stability", "technique": "DSF", "tested at": "10 µM", "measurement": "ΔTm", "result": "-0.1 °C"}
{"Structure (SMILES)": "CNC(=O)c1cc(Oc2ccc(NC(=O)Nc3ccc(Cl)c(C(F)(F)F)c3)cc2)ccn1", "effect on": "enzyme activity", "mode": "inhibitor", "tested at": "10 µM", "measurement": "inhibition", "result": "9%"}
{"Structure (SMILES)": "COc1cc2nccc(Oc3ccc(NC(=O)c4c5n(n(-c6ccc(F)cc6)c4=O)CCCC5)cc3)c2cc1OC", "effect on": "enzyme activity", "mode": "inhibitor", "tested at": "0.1 µM", "measurement": "inhibition", "result": "22%"}
{"Structure (SMILES)": "Cc1ccc(Nc2nccc(N(C)c3ccc4c(C)n(C)nc4c3)n2)cc1S(N)(=O)=O", "effect on": "enzyme activity", "mode": "inhibitor", "tested at": "10 µM", "measurement": "inhibition", "result": "70%"}
{"Structure (SMILES)": "FC(F)(F)c1ccc(/C=C/c2nc(COc3ccc(CCCCn4ccnn4)cc3)co2)cc1", "effect on": "enzyme activity", "mode": "inhibitor", "tested at": "0.5 µM", "measurement": "remaining activity", "result": "99%"}
{"Structure (SMILES)": "CC(=O)C1=C(C)N(c2cccc(C(F)(F)F)c2)C(=O)N[C@@H]1c1ccc(C#N)nc1", "effect on": "cell-free assay", "technique": "competition with immobilised ligand", "tested at": "1 µM", "measurement": "remaining binding", "result": "97.4%"}
{"Structure (SMILES)": "COc1cc2ncnc(Nc3ccc(Oc4ccccc4)cc3C)c2cc1OC", "effect on": "enzyme activity", "mode": "inhibitor", "tested at": "1 µM", "measurement": "inhibition", "result": "35%"}
{"Structure (SMILES)": "CC1=C(C#N)[C@@H](c2ccc3[nH]nc(C)c3c2)C(C#N)=C(c2ccc(Cl)cc2)N1", "effect on": "cell-free assay", "technique": "competition with immobilised ligand", "tested at": "1 µM", "measurement": "remaining binding", "result": "100%"}
{"Structure (SMILES)": "Cc1ccc(C(=O)NCc2ccsc2)cc1C#Cc1cn(C(C)C)c2ncnc(N)c12", "effect on": "enzyme activity", "mode": "inhibitor", "tested at": "1 µM", "measurement": "activity vs control", "result": "2%"}
{"Structure (SMILES)": "Cn1c2c(c3ccc(Cl)c(Cl)c31)C(C#N)C1(CCCC1)NC2=O (centres unmarked)", "effect on": "thermal stability", "technique": "DSF", "tested at": "10 µM", "measurement": "ΔTm", "result": "0 °C"}
{"Structure (SMILES)": "O=C1NC(=O)c2cc(Nc3ccc(F)cc3)c(Nc3ccc(F)cc3)cc21", "effect on": "cell-free assay", "tested at": "0.5 µM", "measurement": "remaining signal", "result": "95.3%"}
{"Structure (SMILES)": "Cn1cc(Cl)c2c(Oc3c(F)cc(Nc4cc(Cl)nc(N)n4)cc3F)ccnc21", "effect on": "cell-free assay", "technique": "competition with immobilised ligand", "tested at": "0.1 µM", "measurement": "remaining binding", "result": "97%"}
{"Structure (SMILES)": "N#CCCc1ccc2c(c1)-c1[nH]c3ccc([N+](=O)[O-])cc3c1CC(=O)N2", "effect on": "cell-free assay", "tested at": "0.5 µM", "measurement": "remaining signal", "result": "99.5%"}
{"Structure (SMILES)": "CCCS(=O)(=O)Nc1ccc(F)c(C(=O)c2c[nH]c3ncc(-c4ccc(Cl)cc4)cc23)c1F", "effect on": "enzyme activity", "mode": "inhibitor", "tested at": "1 µM", "measurement": "inhibition", "result": "< 20%"}
{"Structure (SMILES)": "O=C(Nc1cccnn1)N1CCC(=Cc2cccc(Oc3ccc(C(F)(F)F)cn3)c2)CC1", "effect on": "cell-free assay", "technique": "competition with immobilised ligand", "tested at": "1 µM", "measurement": "remaining binding", "result": "71%"}
{"Structure (SMILES)": "Cn1c2c(c3ccccc31)C(C#N)C(C)(C)NC2=O (centres unmarked)", "effect on": "thermal stability", "technique": "DSF", "tested at": "10 µM", "measurement": "ΔTm", "result": "-0.4 °C"}
{"Structure (SMILES)": "CC(C)[C@H](CO)Nc1nc(Nc2cc(N)cc(Cl)c2)c2ncn(C(C)C)c2n1", "effect on": "enzyme activity", "mode": "inhibitor", "tested at": "0.5 µM", "measurement": "remaining activity", "result": "81.9%"}
{"Structure (SMILES)": "CN(C)C1CCN(CC#Cc2nn(C3CCCC3)c3nc(NCc4ccccc4)ncc23)C1 (centres unmarked)", "effect on": "enzyme activity", "mode": "inhibitor", "technique": "FRET", "tested at": "10 µM", "measurement": "inhibition", "result": "14%"}
{"Structure (SMILES)": "Cn1c2c(c3ccc(Cl)c(Cl)c31)C(C#N)C(C)(C)NC2=O (centres unmarked)", "effect on": "thermal stability", "technique": "DSF", "tested at": "10 µM", "measurement": "ΔTm", "result": "-0.1 °C"}
{"Structure (SMILES)": "C[S+]([O-])c1ccc(-c2nc(-c3ccncc3)c(-c3ccc(F)cc3)[nH]2)cc1 (centres unmarked)", "effect on": "cell-free assay", "tested at": "0.5 µM", "measurement": "remaining signal", "result": "94.4%"}
{"Structure (SMILES)": "c1nc2c(Nc3ccc4c(c3)OCCO4)nc(Nc3ccc4c(c3)OCCO4)nc2[nH]1", "effect on": "enzyme activity", "mode": "inhibitor", "tested at": "10 µM", "measurement": "activity vs control", "result": "9.7%"}
{"Structure (SMILES)": "COc1cc2nccc(Oc3ccc(NC(=S)NC(=O)c4ccccc4C)cc3)c2cc1OC", "effect on": "enzyme activity", "mode": "inhibitor", "tested at": "0.5 µM", "measurement": "remaining activity", "result": "30.6%"}
{"Structure (SMILES)": "O=C(Nc1cnc(Oc2ccc(F)cc2)nc1)N1CCc2ncccc2[C@@H]1c1ccc(F)cc1", "effect on": "cell-free assay", "technique": "competition with immobilised ligand", "tested at": "1 µM", "measurement": "remaining binding", "result": "94%"}
{"Structure (SMILES)": "COc1cc2c(N3CCN(C(=O)Nc4ccc(OC(C)C)cc4)CC3)ncnc2cc1OCCCN1CCCCC1", "effect on": "cell-free assay", "tested at": "0.5 µM", "measurement": "remaining signal", "result": "109%"}
{"Structure (SMILES)": "O=C(Nc1cnn(-c2csc(C(=O)NC3COC3)c2)c1)Nc1ccccc1Cl", "effect on": "enzyme activity", "mode": "inhibitor", "tested at": "5 µM", "measurement": "remaining activity", "result": "106%"}
{"Structure (SMILES)": "c1ccc(N2CCN(Cc3nc4ccccc4[nH]3)CC2)nc1", "effect on": "cell-free assay", "technique": "competition with immobilised ligand", "tested at": "1 µM", "measurement": "remaining binding", "result": "100%"}
{"Structure (SMILES)": "Oc1ccc(-c2nc(-c3ccncc3)c(-c3ccc(F)cc3)[nH]2)cc1", "effect on": "cell-free assay", "tested at": "0.5 µM", "measurement": "remaining signal", "result": "93.9%"}
